Source: PMC8958324 (iScience, 2022)

Tests used:
S144-Alexa488 Rho F208W = S144-Alexa488 Rho F208W (Bos taurus, UniProt P02699, F208W/S144F); experiment: Alexa488-based FRET assay, 11CR entry kinetics; assay type: binding, bovine; conditions: F208W vs wt; Eyring plot
Method in brief: (§1)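 Bovine opsin bearing S144azF is expressed in HEK293F cells with 1 mm azF for 96 h and regenerated with 11CR. It is purified by 1D4 immunopurification in DDM and labelled on resin with 50 μm Alexa488-DIBO for 18 h at 25°C. Labelled receptor (5–50 nm) sits in 1% POPC/1% CHAPS bicelles, pH 6.0, with 0.5–30 μm 11CR. Fluorescence (ex 488, em 520 nm) decay gives kobs; kon = kobs/[retinal], measured across temperatures for Eyring plots; mean ± STD.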

Rho I189P [1] = biological target: T1, Rho I189P (Bos taurus, UniProt P02699, I189P); experiment: Trp-based FRET assay, 11CR entry kinetics; assay type: binding, bovine; conditions: I189P vs I189, TM5 single vs TM5/I189P double mutants, kon Trp
Method in brief: (§2)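 Mutant bovine opsin is expressed in HEK293F cells, regenerated with 5 μm 11CR overnight at 4°C, then 1D4-immunopurified in DDM and C9-peptide eluted. Receptor at 0.25–0.30 μm is diluted into 1% POPC/1% CHAPS bicelles, pH 6.0, stirred in a temperature-controlled cuvette, with 11CR at 0.5–30 μm final. Trp quenching (ex 295, em 330 nm) is fitted pseudo-first-order; k2 = kobs/[retinal]. Data are mean ± STD of ≥3 trials.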

Rho A269W = Rho A269W (Bos taurus, UniProt P02699, A269W); experiment: regeneration with 11CR; assay type: binding, bovine; conditions: expressed at very low level
S144-Alexa488 Rho F212A = S144-Alexa488 Rho F212A (Bos taurus, UniProt P02699, F212A/S144F); experiment: Alexa488-based FRET assay, 11CR entry kinetics; assay type: binding, bovine; conditions: F212A vs wt; Eyring plot
Method in brief: as §1

opsin = conditions: 11CR binding with opsin; ref Tian et al., 2017a; cited from earlier work
Rho A269Y = Rho A269Y (Bos taurus, UniProt P02699, A269Y); experiment: regeneration with 11CR; assay type: binding, bovine; conditions: 11CR 15 μM, over 48 h
Rho T94I [2] = biological target: T2, Rho T94I (Bos taurus, UniProt P02699, T94I); experiment: Trp-based FRET assay, 11CR entry kinetics; assay type: binding, bovine
Method in brief: as §2

Rho F212W = Rho F212W (Bos taurus, UniProt P02699, F212W); experiment: Trp-based FRET assay, 11CR entry kinetics; assay type: binding, bovine
Method in brief: as §2

Rho A269F = Rho A269F (Bos taurus, UniProt P02699, A269F); experiment: Trp-based FRET assay, ATR release kinetics; assay type: binding, bovine
Method in brief: (§3)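 ATR release runs on HEK293F-expressed, 1D4-immunopurified mutant bovine rhodopsin at 0.25–0.30 μm in 1% POPC/1% CHAPS bicelles, pH 6.0. Release is followed as recovery of Trp fluorescence (ex 295, em 330 nm), the inverse of retinal-induced quenching, integrated for 2 s every 30 s. Traces are fitted to a single exponential to give koff, reported as mean ± STD of ≥3 trials.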

Rho I189P [3] = biological target: T1, Rho I189P; experiment: Trp-based FRET assay, ATR release kinetics; assay type: binding, bovine; conditions: I189P vs I189, TM5 single vs TM5/I189P double mutants, koff Trp
Method in brief: as §3

Rho T94I [4] = biological target: T2, Rho T94I; experiment: Trp-based FRET assay, ATR release kinetics; assay type: binding, bovine
Method in brief: as §3

Rho F212A = Rho F212A (Bos taurus, UniProt P02699, F212A); experiment: Trp-based FRET assay, ATR release kinetics; assay type: binding, bovine
Method in brief: as §3

| SMILES | increase of activation enthalpy (Δ‡H) of 11CR entry (S144-Alexa488 Rho F208W) [kcal/mol] | reduction of activation free energy Δ‡Gon by I189P (Rho I189P [1]) [kcal/mol] | regeneration with 11CR (Rho A269W) | reduction of activation enthalpy (Δ‡H) of 11CR entry (S144-Alexa488 Rho F212A) [kcal/mol] | activation barrier Δ‡Gon (opsin) [kcal/mol] | regeneration with 11CR (Rho A269Y) | 11CR entry kinetics (relative to wt) (Rho T94I [2]) | 11CR entry kinetics normalized to the wt Rho (Rho F212W) | ATR exit kinetics normalized to the wt Rho (Rho A269F) | reduction of activation free energy Δ‡Goff by I189P (Rho I189P [3]) [kcal/mol] | ATR release kinetics (relative to wt) (Rho T94I [4]) | ATR exit kinetics normalized to the wt Rho (Rho F212A) |
| --- | --- | --- | --- | --- | --- | --- | --- | --- | --- | --- | --- | --- |
| CC1=C(/C=C/C(C)=C/C=C/C(C)=C/C=O)C(C)(C)CCC1 [11CR, 11-cis-retinal] | 4.8 ± 3.1 | 1.6 ± 0.3 | failed to regenerate | 3.7 ± 1.6 | 13.5 | could not be regenerated | 0.80 ± 0.04 | 0.043 ± 0.022 |  |  |  |  |
| CC1=C(/C=C/C(C)=C/C=C/C(C)=C/C=O)C(C)(C)CCC1 [ATR, all-trans-retinal] |  |  |  |  |  |  |  |  | 0.91 ± 0.07 | 1.6 ± 0.8 | 0.17 ± 0.02 | 2.82 ± 1.0 |
